Experimental data from ChEMBL document CHEMBL2177018, “Identification, synthesis, and biological evaluation of metabolites of the experimental cancer treatment drugs indotecan (LMP400) and indimitecan (LMP776) and investigation of isomerically hydroxylated indenoisoquinoline analogues as topoisomerase I poisons” (J Med Chem, 2012).
The source made the active and inactive calls. No cut-off for these calls is given here.

Columns and labels:
HOP-62 = assay: Antiproliferative activity against human HOP62 cells; type: functional
Procedure, shortened: (§1)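 NCI-60 human tumour cell line panel. Initial one-dose pre-screen at 10−5 molar, then five concentrations from 10−8 to 10−4 molar. GI50 taken as the concentration giving 50% growth inhibition.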

OVCAR-3 = assay: Antiproliferative activity against human OVCAR3 cells; type: functional; procedure, shortened: as §1
SN12C = assay: Antiproliferative activity against human SN12C cells; type: functional; procedure, shortened: as §1
HCT-116 = assay: Antiproliferative activity against human HCT116 cells; type: functional; procedure, shortened: as §1
SF-539 = assay: Antiproliferative activity against human SF539 cells; type: functional; procedure, shortened: as §1
DU-145 = assay: Antiproliferative activity against human DU145 cells; type: functional; procedure, shortened: as §1
MCF7 = assay: Antiproliferative activity against human MCF7 cells; type: functional; procedure, shortened: as §1
[1] = biological target: T1, DNA topoisomerase 1 (Homo sapiens) (UniProt P11387); assay: Inhibition of human recombinant Top1-mediated DNA cleavage after 20 mins by […] analysis relative to camptothecin; design: concentration or dose not given beside the values
T1 sequence (whole entry): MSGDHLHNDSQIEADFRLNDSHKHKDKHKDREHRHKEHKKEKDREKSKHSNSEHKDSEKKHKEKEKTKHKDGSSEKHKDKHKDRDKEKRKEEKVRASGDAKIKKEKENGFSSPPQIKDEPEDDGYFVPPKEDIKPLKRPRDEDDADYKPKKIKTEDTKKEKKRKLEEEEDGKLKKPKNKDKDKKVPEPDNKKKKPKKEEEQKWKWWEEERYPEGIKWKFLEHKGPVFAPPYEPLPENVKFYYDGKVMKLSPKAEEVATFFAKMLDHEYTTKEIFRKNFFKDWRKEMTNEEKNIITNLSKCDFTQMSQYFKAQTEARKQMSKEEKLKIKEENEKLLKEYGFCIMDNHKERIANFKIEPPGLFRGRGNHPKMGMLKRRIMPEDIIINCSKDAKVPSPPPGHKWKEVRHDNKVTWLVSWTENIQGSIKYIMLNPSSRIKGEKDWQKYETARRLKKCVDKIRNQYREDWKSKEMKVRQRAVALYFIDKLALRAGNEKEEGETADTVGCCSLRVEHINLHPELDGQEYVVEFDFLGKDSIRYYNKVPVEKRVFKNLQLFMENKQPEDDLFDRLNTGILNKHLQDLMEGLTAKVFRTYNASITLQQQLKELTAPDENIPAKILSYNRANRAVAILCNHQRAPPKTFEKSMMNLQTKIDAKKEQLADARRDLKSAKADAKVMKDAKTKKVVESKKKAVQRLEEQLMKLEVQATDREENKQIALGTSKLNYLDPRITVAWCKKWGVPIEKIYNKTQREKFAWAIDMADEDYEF
Procedure, shortened: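 Baculovirus-purified human recombinant Top1 with ~2 nM 117-bp oligonucleotide, 3′-end 32P-labelled. Compounds at 0.1–100 μM, room temperature 20 min, stopped with 0.5% SDS. 20% denaturing PAGE, phosphorimaging. Cleavage graded against 1 μM camptothecin.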

UACC-62 = assay: Antiproliferative activity against human UACC62 cells; type: functional; procedure, shortened: as §1
Liver microsomes [2] = assay: Drug metabolism in human liver microsomes assessed as formation of 5,6-Dihydro-3-hydroxy-2-methoxy-8,9-methylenedioxy-6-3- [(morpholino)propyl)]-5,11-dioxo-11H-indeno[1,2-c]- isoquinoline at 10 uM after 60 mins in presence of NADPH; type: ADME, Microsome; conditions: 1 h
Procedure, shortened: (§2)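 Substrate at 10 μM with pooled human liver microsomes (15 donors, mixed gender; 1 mg/mL protein) in 50 mM phosphate, pH 7.4, 37 °C. After 5 min preincubation, 1 mM NADPH started a 60 min reaction. Stopped on ice with acidified acetonitrile; supernatant dried, redissolved, LC-MS and LC-MS/MS. Controls lacked microsomes or NADPH.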

Liver microsomes [3] = assay: Drug metabolism in human liver microsomes assessed as formation of 8,9-Dihydroxy-2,3-dimethoxy-6-(3-morpholinopropyl)-5Hindeno[ 1,2-c]isoquinoline-5,11(6H)-dione at 10 uM after 60 mins in presence of NADPH; type: ADME, Microsome; conditions: 1 h; procedure, shortened: as §2
Liver microsomes [4] = assay: Drug metabolism in human liver microsomes assessed as formation of 5,6-Dihydro-3-hydroxy-6-3-(1H-imidazol-1-yl)propyl)-2-methoxy- 8,9-methylenedioxy-5,11-dioxo-11H-indeno[1,2-c]- isoquinoline at 10 uM after 60 mins in presence of NADPH; type: ADME, Microsome; procedure, shortened: as §2
Liver microsomes [5] = assay: Drug metabolism in human liver microsomes assessed as formation of 6-(3-(1H-Imidazol-1-yl)propyl)-8,9-dihydroxy-2,3-dimethoxy-5H-indeno[1,2-c]isoquinoline-5,11(6H)-dione at 10 uM after 60 mins in presence of NADPH; type: ADME, Microsome; procedure, shortened: as §2

Row | SMILES | GI50 (OVCAR-3) | GI50 (HCT-116) | GI50 (DU-145) | GI50 (MCF7) | inhibition [1] | Drug metabolism (Liver microsomes [2]) | Drug metabolism (Liver microsomes [3]) | Drug metabolism (Liver microsomes [4]) | Drug metabolism (Liver microsomes [5]) | GI50 (HOP-62) | GI50 (SN12C) | GI50 (SF-539) | GI50 (UACC-62)
1 | COc1cc2c(cc1O)-c1c(c3cc(OC)c(OC)cc3c(=O)n1CCCN1CCOCC1)C2=O | 8320 nM | 2340 nM | 204 nM | 30 nM | 75% |  |  |  |  | 180 nM | 191 nM | 282 nM | 70 nM
2 | COc1cc2c3c(n(CCCN4CCOCC4)c(=O)c2cc1OC)-c1cc2c(cc1C3=O)OCO2 [INDOTECAN] |  |  |  |  |  | Active | Active |  |  |  |  |  | 
3 | COc1cc2c3c(n(CCCn4ccnc4)c(=O)c2cc1OC)-c1cc2c(cc1C3O)OCO2 (centres undefined) | 1950 nM | 1350 nM | 407 nM | 427 nM | 50% |  |  |  |  | 549 nM | 501 nM | 479 nM | 372 nM
4 | COc1cc2c(cc1O)-c1c(c3cc(OC)c(OC)cc3c(=O)n1CCCn1ccnc1)C2=O | > 100000 nM | > 100000 nM | > 100000 nM | 50 nM | 50% |  |  |  |  | > 100000 nM |  |  | 331 nM
5 | COc1cc2c3c(n(CCCn4ccnc4)c(=O)c2cc1OC)-c1cc2c(cc1C3=O)OCO2 [INDIMITECAN] |  |  |  |  |  |  |  | Active | Active |  |  |  | 
6 | COc1cc2c3c(n(CCCN4CCOCC4)c(=O)c2cc1OC)-c1cc2c(cc1C3O)OCO2 (centres undefined) | 4790 nM | 2400 nM | 2630 nM | 646 nM | 50% |  |  |  |  | 2090 nM | 3390 nM | 2400 nM | 776 nM
7 | COc1cc2c(=O)n(CCCN3CCOCC3)c3c(c2cc1O)C(=O)c1cc2c(cc1-3)OCO2 | 871 nM | 279 nM | 257 nM | 144 nM | 50% |  |  |  |  | 257 nM | 195 nM | 335 nM | 282 nM
8 | COc1cc2c3c(n(CCCN4CCOCC4)c(=O)c2cc1OC)-c1cc(O)c(O)cc1C3=O | 501 nM | 407 nM | 490 nM | 50 nM | Active |  |  |  |  | 371 nM | 65 nM | 148 nM | 78 nM

The remaining compounds from weak to strong by GI50 (OVCAR-3), led by results:

Row | GI50 (OVCAR-3) | GI50 (HCT-116) | GI50 (DU-145) | GI50 (MCF7) | inhibition [1] | Drug metabolism (Liver microsomes [2]) | Drug metabolism (Liver microsomes [3]) | Drug metabolism (Liver microsomes [4]) | Drug metabolism (Liver microsomes [5]) | SMILES | GI50 (HOP-62) | GI50 (SN12C) | GI50 (SF-539) | GI50 (UACC-62)
9 | 407 nM | 229 nM | 100 nM | 20 nM | 50% |  |  |  |  | COc1cc2c3c(n(CCCn4ccnc4)c(=O)c2cc1OC)-c1cc(O)c(O)cc1C3=O | 40 nM | 30 nM | 10 nM | < 10 nM
10 | 70 nM | 20 nM | < 10 nM |  | Active |  |  |  |  | COc1cc2c(=O)n(CCCn3ccnc3)c3c(c2cc1O)C(=O)c1cc2c(cc1-3)OCO2 | < 10 nM | < 10 nM | < 10 nM | 30 nM
11 | 30 nM | 20 nM | < 10 nM | < 10 nM | 75% |  |  |  |  | COc1cc2c3c(n(CCCN4CCOCC4)c(=O)c2cc1O)-c1cc2c(cc1C3=O)OCO2 | 10 nM | < 10 nM | < 10 nM | < 10 nM
12 | 30 nM | < 10 nM | < 10 nM | < 10 nM | Active |  |  |  |  | COc1cc2c3c(n(CCCn4ccnc4)c(=O)c2cc1O)-c1cc2c(cc1C3=O)OCO2 | < 10 nM | < 10 nM | < 10 nM | < 10 nM
13 | 30 nM | 30 nM | 20 nM | 20 nM | Active |  |  |  |  | COc1cc2c(cc1O)C(=O)c1c-2n(CCCN2CCOCC2)c(=O)c2cc(OC)c(OC)cc12 | 20 nM | 20 nM | 20 nM | 20 nM
14 | 20 nM | < 10 nM | < 10 nM | < 10 nM | Active |  |  |  |  | COc1cc2c(cc1O)C(=O)c1c-2n(CCCn2ccnc2)c(=O)c2cc(OC)c(OC)cc12 | < 10 nM | < 10 nM | < 10 nM | < 10 nM
